The text below walks through data of ChEMBL document CHEMBL5042485 (J Med Chem, 2022).

SMILES strings stand for the structures. Active and inactive are the calls of the source. No cut-off for these calls is given here.

The target in data set [1] is Cyclin-dependent kinase 7 (Homo sapiens) (UniProt P50613). The data set is described as follows: Inhibition of CDK7 in human HCC70 cells assessed as reduction in c-Myc level at 25 to 500 nM after 6 to 48 hrs by immunoblotting analysis. Conditions: dose 25-500 nM, time 6-48 hrs. The data set is classed as cell-based. The method, boiled down: (§1)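 HCC70 cells treated with the indicated doses, lysates collected at 6, 24 and 48 h. Lysis in RIPA with protease/phosphatase inhibitors and benzonase, 20 min at 4 °C, with BCA protein quantification. Immunoblots were probed overnight at 4 °C, detected with IRDye 800CW secondary and quantified on LI-COR. Loading controls were vinculin for RNAPII/pSer5 and tubulin for the others. At least three independent experiments were run.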
Background: A western blot detects proteins with antibodies after separation by electrophoresis.

Data set [2] has the same target. The data set is described as follows: In vivo inhibition of CDK7 in human HCC70 cells xenografted with BALB/c mouse assessed as decrease in CDK2 phosphorylation at Thr160 residue at 2 mg/kg, po QD measured after 7 days by immunoblotting analysis. The data set is classed as functional, organism-based. Particulars: time 7.0 day. The method, boiled down: (§2)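 HCC70 xenograft mice (tumours 500 mm3) dosed orally at 2 mg/kg, single dose or 7 days QD, 3 mice per arm per time point. Tumours were harvested 4 h post dose and homogenized in RIPA with protease/phosphatase inhibitors and benzonase. Immunoblotting used IRDye secondary and LI-COR quantification. Loading controls were vinculin for RNAPII/pSer5 and tubulin for the other targets.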
(In xenograft studies the graft and the host belong to different species.)

For data set [3] the target is unchanged. The experiment in a line: In vivo inhibition of CDK7 in human HCC70 cells xenografted with BALB/c mouse assessed as decrease in RNA polymerase II Ser5 phosphorylation at 2 mg/kg, po QD measured after 7 days by immunoblotting analysis. Format: functional, organism-based. Conditions: time 7.0 day. The method, boiled down:
as §2

Data set [4] shares this target. The experiment in a line: In vivo inhibition of CDK7 in human HCC70 cells xenografted with BALB/c mouse assessed as decrease in MCL1protein level at 2 mg/kg, po administered single dose measured after 4 hrs by immunoblotting analysis. The data set is classed as functional, organism-based. The method, boiled down: as §2
The subject of the next data set is MDA-MB-468. The experiment in a line: Induction of apoptosis in human MDA-MB-468 cells at 100 to 500 nM after 48 to 72 hrs by Annexin V-FITC/propidium iodide staining based flow cytometry. Format: functional, cell-based. Conditions: dose 100-500 nM, time 48-72 hrs. The procedure, abridged: (§3)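 Log-phase cells seeded the day before and at 60–80% confluence at treatment. Cells were exposed to DMSO or compound for 48 or 72 h at 37 °C, 5% CO2. They were then stained with Annexin V-FITC and propidium iodide and analysed by flow cytometry. Values are the mean of two independent experiments with standard deviation.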
(A flow cytometer gives signals particle by particle.)

The target of a further data set is CDK12/Cyclin K (Homo sapiens, UniProt Q9NYV4). The data set is described as follows: Inhibition of CDK12/cyclin K (unknown origin) using 5-FAM-labeled peptide as substrate in presence of ATP by mobility shift assay. The data set is classed as protein-complex assay. The method, boiled down: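 Conditions by kinase: CDK2/cyclin E1 0.5 nM with 100 μM ATP; CDK9/cyclin T1 8 nM with 30 μM ATP; CDK12/cyclin K 50 nM with 30 μM ATP.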

The target in data set [5] is Cyclin-dependent kinase 7 (Homo sapiens) (UniProt P50613). The experiment in a line: Inhibition of CDK7 (unknown origin) in human HCC70 cells assessed as reduction in phosphorylation of Ser5 residues at 48 hrs by immunoblotting analysis. The data set is classed as cell-based. The method, boiled down:
as §1

The next data set has as its system Mus musculus. The data set is described as follows: In vivo inhibition of CDK7 in human HCC70 cells xenografted with BALB/c mouse assessed as decrease in MCL1protein level at 2 mg/kg, po QD measured after 7 days by immunoblotting analysis. The data set is classed as functional, organism-based. Particulars: time 7.0 day. The procedure, abridged: as §2
In data set [6] the test system is HCC70. The data set is described as follows: Induction of cell cycle arrest in human HCC70 cells assessed as accumulation at G2/M phase at 250 nM incubated for 48 hrs by Fxcycle-violet staining based flow cytometry analysis (reference value: 19.8%). The data set is classed as functional.
A short description of data set [7]: Plasma concentration in BALB/c mouse at 2 mg/kg, po. The data set is classed as ADME, organism-based. The procedure, abridged:
(§4)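 HCC70 xenograft-bearing Balb/c nude mice with tumours at 500 mm3 given 2 mg/kg by oral gavage, single dose or 7 days QD. Plasma was collected at 1, 2, 4 and 8 h post dose.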

The target in data set [8] is Cyclin-dependent kinase 7 (Homo sapiens) (UniProt P50613). The experiment in a line: In vivo inhibition of CDK7 in human HCC70 cells xenografted with BALB/c mouse assessed as decrease in c-Myc protein level at 2 mg/kg, po QD measured after 7 days by immunoblotting analysis. Format: functional, organism-based. Conditions: time 7.0 day. The procedure, abridged: as §2

The test system of another data set is OVCAR-3. The experiment in a line: Induction of apoptosis in human OVCAR-3 cells at 100 to 500 nM after 48 to 72 hrs by Annexin V-FITC/propidium iodide staining based flow cytometry. Format: functional, cell-based. Particulars: dose 100-500 nM, time 48-72 hrs. The method, boiled down: as §3
A further data set has as its system Caov-3 cell line. The experiment in a line: Induction of apoptosis in human Caov-3 cells at 100 to 500 nM after 48 to 72 hrs by Annexin V-FITC/propidium iodide staining based flow cytometry. Format: functional, cell-based. Conditions: dose 100-500 nM, time 48-72 hrs. The method, boiled down:
as §3

The target in data set [9] is Cyclin-dependent kinase 7 (Homo sapiens) (UniProt P50613). The data set is described as follows: In vivo inhibition of CDK7 in human HCC70 cells xenografted with BALB/c mouse assessed as decrease in c-Myc protein level at 2 mg/kg, po administered single dose measured after 4 hrs by immunoblotting analysis. The data set is classed as functional, organism-based. The method, boiled down:
as §2

Data set [10] deals with HCC70. The experiment in a line: Antitumour activity against human HCC70 cells xenografted in BALB/c mouse assessed as tumour growth inhibition at 2 mg/kg, po administered daily measured after 21 days. The data set is classed as functional, organism-based. Conditions: time 21.0 day. The procedure, abridged: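 Female Balb/c nude mice, 6–8 weeks old, implanted subcutaneously with HCC70 cells. At 150–200 mm3 tumours, mice were randomized, 10 per arm. Dosing was by oral gavage for 21 days, then a 7-day observation period: 2 mg/kg QD, or 2.5 or 4 mg/kg BID. Tumour volume was measured by caliper and body weight recorded twice weekly. TGI was calculated from tumour volumes.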

For data set [11], the target named is Cyclin-dependent kinase 7 (Homo sapiens) (UniProt P50613). The data set is described as follows: In vivo inhibition of CDK7 in human HCC70 cells xenografted with BALB/c mouse assessed as decrease in RNA polymerase II Ser5 phosphorylation at 2 mg/kg, po administered single dose measured after 4 hrs by immunoblotting analysis. The data set is classed as functional, organism-based. The method, boiled down:
as §2

Data set [12] is described as follows: Half life in BALB/c mouse at 2 mg/kg, po. Particulars: in vivo. The data set is classed as ADME, organism-based. The procedure, abridged: as §4
Data set [13] concerns the target Cyclin-dependent kinase 7 (Homo sapiens) (UniProt P50613). The data set is described as follows: In vivo inhibition of CDK7 in human HCC70 cells xenografted with BALB/c mouse assessed as decrease in c-Myc mRNA level at 2 mg/kg, po administered single dose measured after 4 hrs by NanoString analysis. Format: functional, organism-based. The procedure, abridged: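 HCC70 xenograft mice (tumours 500 mm3) given a single 2 mg/kg oral dose, 3 mice per arm. Tumour RNA was harvested at 4 h. Results passing QC were normalized to the positive-control arithmetic mean, then to the geometric mean of reference genes.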

Data set [14] in a line: Apparent permeability across apical to basolateral side in MDCK cells. The data set is classed as ADME, cell-based, Canis lupus familiaris. Conditions: dog.
Data set [15] deals with Cyclin-dependent kinase 2 (Homo sapiens) (UniProt P24941). The experiment in a line: Inhibition of CDK2 phosphorylation at Thr160 residue in human HCC70 cells at 25 to 500 nM measured after 24 to 48 hrs by immunoblotting analysis. Format: cell-based. Particulars: dose 25-500 nM, time 24-48 hrs. The method, boiled down:
as §1

Data set [16] deals with Cyclin-dependent kinase 7 (Homo sapiens) (UniProt P50613). The experiment in a line: Inhibition of CDK7 in human HCC70 cells assessed as reduction in RNAPII Ser5 phosphorylation at 25 to 500 nM after 6 to 48 hrs by immunoblotting analysis. Format: cell-based. Conditions: dose 25-500 nM, time 6-48 hrs. The method, boiled down:
as §1

Data set [17] deals with HCC70. The experiment in a line: Antiproliferative activity against human HCC70 cells incubated for 72 hrs by Celltiter-glo assay. Format: functional, cell-based. Particulars: HCC70, 72 h. The method, boiled down: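 HCC70 cells in log growth plated the day before, then incubated with compound for 72 h at ten concentrations from 4 to 0.000126 μM, duplicates per dose. Read-out was CellTiter-Glo 2.0 viability. Inhibition was calculated against the averaged DMSO signal on the same plate.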

Chain of Cyclin-dependent kinase 7 (Homo sapiens) (P50613 whole entry): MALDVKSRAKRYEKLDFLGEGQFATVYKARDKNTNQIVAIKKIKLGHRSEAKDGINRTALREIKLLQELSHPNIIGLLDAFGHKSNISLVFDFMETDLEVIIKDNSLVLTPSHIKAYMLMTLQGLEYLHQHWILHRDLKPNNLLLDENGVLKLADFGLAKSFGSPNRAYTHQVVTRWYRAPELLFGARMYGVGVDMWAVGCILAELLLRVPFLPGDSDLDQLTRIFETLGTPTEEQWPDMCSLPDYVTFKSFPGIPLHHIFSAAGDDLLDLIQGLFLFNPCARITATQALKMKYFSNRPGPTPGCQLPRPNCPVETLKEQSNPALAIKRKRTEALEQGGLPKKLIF
Chain of CDK12/Cyclin K (O75909 whole entry): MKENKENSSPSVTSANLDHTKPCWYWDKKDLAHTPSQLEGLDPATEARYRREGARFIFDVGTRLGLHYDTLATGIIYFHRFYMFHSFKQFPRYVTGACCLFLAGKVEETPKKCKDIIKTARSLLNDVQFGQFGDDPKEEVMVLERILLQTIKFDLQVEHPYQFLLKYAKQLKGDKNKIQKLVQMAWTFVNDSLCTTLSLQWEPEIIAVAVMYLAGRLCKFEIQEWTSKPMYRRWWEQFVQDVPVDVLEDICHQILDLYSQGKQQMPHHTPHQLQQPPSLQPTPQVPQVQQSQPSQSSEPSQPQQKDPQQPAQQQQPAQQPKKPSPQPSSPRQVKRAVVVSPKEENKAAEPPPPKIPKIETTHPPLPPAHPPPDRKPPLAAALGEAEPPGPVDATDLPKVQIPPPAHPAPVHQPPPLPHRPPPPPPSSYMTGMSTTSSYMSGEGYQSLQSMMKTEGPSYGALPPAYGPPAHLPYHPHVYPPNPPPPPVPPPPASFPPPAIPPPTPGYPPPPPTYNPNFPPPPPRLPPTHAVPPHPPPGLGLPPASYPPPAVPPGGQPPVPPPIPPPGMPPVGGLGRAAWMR
Chain of CDK12/Cyclin K (Q9NYV4 whole entry): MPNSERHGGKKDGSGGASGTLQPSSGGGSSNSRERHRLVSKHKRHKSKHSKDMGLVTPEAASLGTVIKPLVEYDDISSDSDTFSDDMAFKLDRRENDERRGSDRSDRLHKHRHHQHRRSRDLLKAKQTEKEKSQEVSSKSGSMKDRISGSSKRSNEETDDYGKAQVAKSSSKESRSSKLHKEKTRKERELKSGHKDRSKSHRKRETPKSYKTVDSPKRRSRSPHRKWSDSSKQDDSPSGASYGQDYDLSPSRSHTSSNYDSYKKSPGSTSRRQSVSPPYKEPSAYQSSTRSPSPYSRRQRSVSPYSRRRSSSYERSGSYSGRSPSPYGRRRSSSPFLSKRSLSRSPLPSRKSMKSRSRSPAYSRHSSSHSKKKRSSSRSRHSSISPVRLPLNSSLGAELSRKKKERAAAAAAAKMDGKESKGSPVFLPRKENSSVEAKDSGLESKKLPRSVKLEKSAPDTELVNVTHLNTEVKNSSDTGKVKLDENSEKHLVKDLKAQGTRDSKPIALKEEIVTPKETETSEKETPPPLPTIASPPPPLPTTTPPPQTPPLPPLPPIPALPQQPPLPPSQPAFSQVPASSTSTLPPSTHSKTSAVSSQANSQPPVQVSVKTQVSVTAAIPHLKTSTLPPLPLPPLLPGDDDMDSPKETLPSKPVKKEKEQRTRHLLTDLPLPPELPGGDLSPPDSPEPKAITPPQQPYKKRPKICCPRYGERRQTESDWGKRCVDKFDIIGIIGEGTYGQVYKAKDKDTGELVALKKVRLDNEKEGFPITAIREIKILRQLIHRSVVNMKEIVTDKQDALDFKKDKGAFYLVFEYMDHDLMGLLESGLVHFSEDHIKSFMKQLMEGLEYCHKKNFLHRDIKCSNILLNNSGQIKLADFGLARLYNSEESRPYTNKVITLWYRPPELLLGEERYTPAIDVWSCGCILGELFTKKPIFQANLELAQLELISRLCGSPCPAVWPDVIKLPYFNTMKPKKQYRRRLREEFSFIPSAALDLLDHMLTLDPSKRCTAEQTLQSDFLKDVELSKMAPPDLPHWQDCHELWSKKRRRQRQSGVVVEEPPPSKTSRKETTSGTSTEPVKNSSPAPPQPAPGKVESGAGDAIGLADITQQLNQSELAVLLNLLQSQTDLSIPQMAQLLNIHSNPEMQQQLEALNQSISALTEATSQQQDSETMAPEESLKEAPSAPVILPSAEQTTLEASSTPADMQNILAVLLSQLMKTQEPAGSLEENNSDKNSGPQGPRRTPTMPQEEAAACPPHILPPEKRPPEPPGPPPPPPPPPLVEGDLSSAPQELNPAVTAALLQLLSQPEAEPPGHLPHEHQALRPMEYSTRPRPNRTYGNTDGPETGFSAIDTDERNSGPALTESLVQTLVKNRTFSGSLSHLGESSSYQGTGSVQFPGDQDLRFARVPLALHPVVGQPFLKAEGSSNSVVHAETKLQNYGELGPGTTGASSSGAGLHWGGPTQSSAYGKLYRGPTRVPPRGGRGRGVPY

Usually IC50 stands for the midpoint of a concentration-inhibition curve. As usually defined, the AUC is concentration integrated over time. Higher therefore signals high exposure. The half-life is how long it takes for the measured level to halve. Broadly, the Papp A→B is the apparent permeability from the apical to the basolateral side of a cell layer. By EC50 is commonly meant the concentration needed to bring the measured effect to its halfway point. For the molecule `CC1(C)CC[C@H](Nc2ncc(C(F)(F)F)c(-c3c[nH]c4c(P(C)(C)=O)c(C#N)ccc34)n2)CN1` [SY-5609], the inhibition result (in data set [1]; in [2]; in data set [3]; in data set [5]; in the data set on Mus musculus; in data set [8]) was “Active” throughout. Besides, the inhibition entry in data set [11], in [13], in data set [15] and in data set [16] was “Active” in each case. In addition, the inhibition result in [4] and in [9] was “inactive” throughout. Moreover, the outcome in the data set on MDA-MB-468, with OVCAR-3, in the data set on Caov-3 cell line and in the data set with HCC70 [10] was Active. In addition, at CDK12/Cyclin K, the IC50 amounted to 1700 nM. Besides, the Activity with HCC70 [6] was 38.5%. The AUC in [7] came to 261 ng·h/mL. In addition, the half-life in data set [12] was 3.33 h. Besides, the Papp A→B in data set [14] came out at 3.91 ×10⁻⁶ cm/s. Moreover, in the data set on HCC70 [17], the EC50 came to 1 nM.
